Assay results as given in ChEMBL document CHEMBL3593221, “Design, synthesis and preliminary biological evaluation of indoline-2,3-dione derivatives as novel HDAC inhibitors” (Bioorg Med Chem, 2015).

Legend:
[1] = target: Histone deacetylase (HDAC1 and HDAC2) (Homo sapiens, UniProt Q13547+Q92769); assay: Inhibition of HDAC1/2 in human HeLa cell nuclear extract using Boc-Lys (acetyl)-AMC as substrate preincubated for 30 mins before substrate addition measured after 20 mins by UV-vis spectrophotometer analysis; assay type: cell-based
[2] = system: PC-3; assay: Antiproliferative activity against human PC3 cells after 48 hrs by MTT assay; assay type: functional, cell-based; conditions: PC-3, 48 h
[3] = system: MDA-MB-231; assay: Antiproliferative activity against human MDA-MB-231 cells after 48 hrs by MTT assay; assay type: functional, cell-based; conditions: MDA-MB-231, 48 h
[4] = system: K562; assay: Antiproliferative activity against human K562 cells after 48 hrs by MTT assay; assay type: functional, cell-based; conditions: K562, 48 h
[5] = system: U-937; assay: Antiproliferative activity against human U937 cells after 48 hrs by MTT assay; assay type: functional, cell-based; conditions: U-937, 48 h
[6] = Antiproliferative activity against human H7402 cells after 48 hrs by MTT assay; assay type: functional, cell-based; conditions: H7402, 48 h
Summary of the method: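 Cells kept in RPMI1640 with 10% FBS at 37 °C, 5% CO2. Seeded 5000 per well and allowed at least 4 h to settle, then exposed to a range of compound concentrations for 48 h. 1% MTT solution added for 4 h, formazan dissolved in DMSO over 15 min, OD read at 570 nm. Values are the mean of three experiments.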

[7] = system: MCF7; assay: Antiproliferative activity against human MCF7 cells after 48 hrs by MTT assay; assay type: functional, cell-based; conditions: MCF7, 48 h
[8] = system: HeLa; assay: Antiproliferative activity against human HeLa cells after 48 hrs by MTT assay; assay type: functional, cell-based
[9] = system: HEL; assay: Antiproliferative activity against human HEL cells after 48 hrs by MTT assay; assay type: functional, cell-based
[10] = Antiproliferative activity against human KG1 cells after 48 hrs by MTT assay; assay type: functional, cell-based; conditions: KG-1, 48 h
[11] = Antiproliferative activity against human ES2 cells after 48 hrs by MTT assay; assay type: functional, cell-based; conditions: ES-2, 48 h
[12] = system: HCT-116; assay: Antiproliferative activity against human HCT116 cells after 48 hrs by MTT assay; assay type: functional, cell-based; conditions: HCT-116, 48 h
[13] = Antiproliferative activity against human 3AO cells after 48 hrs by MTT assay; assay type: functional, cell-based
[14] = target: Histone deacetylase 1 (Homo sapiens, UniProt Q13547); assay: Inhibition of HDAC1 (unknown origin) using Boc-Lys (acetyl)-AMC as substrate preincubated for 30 mins before substrate addition measured after 20 mins by UV-vis spectrophotometer analysis
[15] = target: Histone deacetylase 3 (Homo sapiens, UniProt O15379); assay: Inhibition of HDAC3 (unknown origin) using Boc-Lys (acetyl)-AMC as substrate preincubated for 30 mins before substrate addition measured after 20 mins by UV-vis spectrophotometer analysis
[16] = target: T1, Protein deacetylase HDAC6 (Homo sapiens, UniProt Q9UBN7); assay: Inhibition of HDAC6 (unknown origin) using Boc-Lys (acetyl)-AMC as substrate preincubated for 30 mins before substrate addition measured after 20 mins by UV-vis spectrophotometer analysis
T1 sequence (Q9UBN7 whole entry): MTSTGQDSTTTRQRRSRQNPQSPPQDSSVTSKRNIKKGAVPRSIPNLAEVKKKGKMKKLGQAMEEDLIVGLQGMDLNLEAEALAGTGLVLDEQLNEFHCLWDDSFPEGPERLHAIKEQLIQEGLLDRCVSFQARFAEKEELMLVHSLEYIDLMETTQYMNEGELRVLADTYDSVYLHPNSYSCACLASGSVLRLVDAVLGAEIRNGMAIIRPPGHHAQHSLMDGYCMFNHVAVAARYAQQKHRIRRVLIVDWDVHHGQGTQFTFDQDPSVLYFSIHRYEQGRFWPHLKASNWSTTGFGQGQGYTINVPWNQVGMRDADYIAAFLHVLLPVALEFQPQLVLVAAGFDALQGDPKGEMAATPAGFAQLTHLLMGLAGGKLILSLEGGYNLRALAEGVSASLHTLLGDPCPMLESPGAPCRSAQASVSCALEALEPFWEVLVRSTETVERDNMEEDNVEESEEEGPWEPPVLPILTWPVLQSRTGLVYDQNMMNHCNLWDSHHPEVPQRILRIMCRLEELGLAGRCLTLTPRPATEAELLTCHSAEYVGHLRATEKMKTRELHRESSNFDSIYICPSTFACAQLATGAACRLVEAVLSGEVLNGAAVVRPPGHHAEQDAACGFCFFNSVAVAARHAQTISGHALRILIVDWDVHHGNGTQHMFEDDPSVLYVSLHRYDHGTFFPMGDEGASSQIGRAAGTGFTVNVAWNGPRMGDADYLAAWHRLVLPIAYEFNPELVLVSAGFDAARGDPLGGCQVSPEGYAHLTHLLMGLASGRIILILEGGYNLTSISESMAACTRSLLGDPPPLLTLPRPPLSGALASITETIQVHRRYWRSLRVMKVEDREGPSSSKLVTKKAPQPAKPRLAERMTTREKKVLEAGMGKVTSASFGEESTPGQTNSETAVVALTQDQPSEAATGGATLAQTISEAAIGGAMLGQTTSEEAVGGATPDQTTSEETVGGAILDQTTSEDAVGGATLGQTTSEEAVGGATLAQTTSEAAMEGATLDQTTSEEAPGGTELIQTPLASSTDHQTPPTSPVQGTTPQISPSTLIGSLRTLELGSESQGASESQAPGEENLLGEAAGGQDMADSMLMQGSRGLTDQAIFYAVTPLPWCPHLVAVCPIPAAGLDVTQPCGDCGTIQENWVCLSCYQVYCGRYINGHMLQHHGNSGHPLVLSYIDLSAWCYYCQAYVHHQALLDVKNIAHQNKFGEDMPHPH

[17] = Antitumor activity against human H7402 cells xenografted in mouse assessed as tumor increment ratio at 60 mg/kg/day, po for 16 days relative to control; assay type: functional
Summary of the method: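 Male athymic nude mice, 4-6 weeks old, inoculated subcutaneously in the right axilla with 6.88×10^7 H7402 cells. After 8 days, at about 140 mm³ mean tumor volume, mice were randomized to groups of seven. Daily gavage for 16 days; controls received an equal volume of PBS. Tumors were measured by caliper every three days, V=ab²/2. T/C% = treated RTV/control RTV, where RTV = Vt/V0. Two-tailed t test.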

[18] = system: Mus musculus; assay: Toxicity in human H7402 cells xenografted mouse assessed as change in body weight at 60 mg/kg/day, po for 16 days; assay type: organism-based; conditions: in vivo, 384 h
Summary of the method: (§1)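 H7402 subcutaneous xenograft in male athymic nude mice, seven per group, started once tumors reached about 140 mm³. Compound given daily by gavage for 16 days; controls received an equal volume of PBS. Body weight recorded every three days, and toxicity monitored during treatment.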

[19] = system: Mus musculus; assay: Toxicity in human H7402 cells xenografted mouse assessed as change in toxic effect at 60 mg/kg/day, po for 16 days; assay type: organism-based; conditions: in vivo, 384 h; summary of the method: as §1

Sequence of Histone deacetylase 1 (Q13547 whole entry): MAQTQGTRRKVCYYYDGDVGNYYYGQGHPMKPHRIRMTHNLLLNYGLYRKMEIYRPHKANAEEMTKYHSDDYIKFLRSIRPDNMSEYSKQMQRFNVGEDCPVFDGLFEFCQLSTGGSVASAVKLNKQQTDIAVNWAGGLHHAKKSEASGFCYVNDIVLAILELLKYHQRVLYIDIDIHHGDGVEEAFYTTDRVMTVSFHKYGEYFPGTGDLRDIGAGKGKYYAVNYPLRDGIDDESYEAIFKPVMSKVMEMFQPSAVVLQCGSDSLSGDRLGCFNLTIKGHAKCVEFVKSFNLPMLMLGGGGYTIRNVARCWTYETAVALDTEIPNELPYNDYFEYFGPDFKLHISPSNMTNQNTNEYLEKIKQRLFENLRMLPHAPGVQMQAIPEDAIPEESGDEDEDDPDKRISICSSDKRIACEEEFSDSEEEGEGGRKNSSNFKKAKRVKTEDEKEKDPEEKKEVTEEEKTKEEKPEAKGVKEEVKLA
Sequence of Histone deacetylase 3 (O15379 whole entry): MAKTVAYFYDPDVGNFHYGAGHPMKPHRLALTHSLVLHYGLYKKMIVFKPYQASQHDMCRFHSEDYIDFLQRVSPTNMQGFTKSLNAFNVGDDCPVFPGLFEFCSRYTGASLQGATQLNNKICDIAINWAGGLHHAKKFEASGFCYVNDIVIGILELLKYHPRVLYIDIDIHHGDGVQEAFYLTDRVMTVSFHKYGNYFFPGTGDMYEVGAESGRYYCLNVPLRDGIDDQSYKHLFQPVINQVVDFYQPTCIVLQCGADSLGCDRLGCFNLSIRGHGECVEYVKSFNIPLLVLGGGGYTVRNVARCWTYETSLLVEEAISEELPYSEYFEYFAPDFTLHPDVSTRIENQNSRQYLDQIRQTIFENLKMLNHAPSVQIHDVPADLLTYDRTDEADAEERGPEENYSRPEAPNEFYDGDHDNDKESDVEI

SMILES	IC50 [1] [µM]	IC50 [2] [µM]	IC50 [3] [µM]	IC50 [4] [µM]	IC50 [5] [µM]	IC50 [6] [µM]	IC50 [7] [µM]	IC50 [8] [µM]	IC50 [9] [µM]	IC50 [10] [µM]	IC50 [11] [µM]	IC50 [12] [µM]	IC50 [13] [µM]	further results
O=C(CNC(=O)CN1C(=O)C2(OCCO2)c2cc(Br)ccc21)NO	> 50													
O=C(CCCNC(=O)CN1C(=O)C2(OCCO2)c2cc(Br)ccc21)NO	0.92													
O=C(CCCCCNC(=O)CN1C(=O)C2(OCCO2)c2cc(Br)ccc21)NO	0.67													
O=C(/C=C/c1ccc(NC(=O)CN2C(=O)C3(OCCO3)c3cc(Br)ccc32)cc1)NO	0.22													
O=C(CN1C(=O)C2(OCCO2)c2cc(F)ccc21)Nc1ccc(C(=O)NO)cc1	0.19													
O=C(CN1C(=O)C2(OCCO2)c2cc(Cl)ccc21)Nc1ccc(C(=O)NO)cc1	0.37													
O=C(CN1C(=O)C2(OCCO2)c2cc(Br)ccc21)Nc1ccc(C(=O)NO)cc1	0.12													
O=C(CN1C(=O)C2(OCCO2)c2ccccc21)Nc1ccc(C(=O)NO)cc1	0.31													
Cc1ccc2c(c1)C1(OCCO1)C(=O)N2CC(=O)Nc1ccc(C(=O)NO)cc1	0.28													
O=C(CN1C(=O)C2(OCCO2)c2cc([N+](=O)[O-])ccc21)Nc1ccc(C(=O)NO)cc1	> 50													
O=C(CN1C(=O)C2(OCCCO2)c2cc(Cl)ccc21)Nc1ccc(C(=O)NO)cc1	0.0344	21.9	57.1	5.32	2.09	4.64	28.4	11.3	1.25	9.19	10.1	41.9	12.3	
O=C(CN1C(=O)C2(OCCCCO2)c2cc(Cl)ccc21)Nc1ccc(C(=O)NO)cc1	0.0373	11.6	36.4	7.23	1.49	5.34	25	36.1	1.29	10.1	25.3	42.4	23.6	
O=C(CN1C(=O)C2(OCCCO2)c2cc(Br)ccc21)Nc1ccc(C(=O)NO)cc1	0.013	11	44.7	1.94	0.4	1.37	8.58	12.1	0.56	5.4	16.1	60.1	18.3	
O=C(CN1C(=O)C2(OCCCCO2)c2cc(Br)ccc21)Nc1ccc(C(=O)NO)cc1	0.0216	17.7	24.1	3.91	0.66	0.75	6.13	> 50	0.64	5.49	3.6	80.2	27.2	
O=C(CCN1C(=O)C2(OCCCO2)c2cc(Br)ccc21)Nc1ccc(C(=O)NO)cc1	0.01013	1.91	101	0.18	0.14	5.33	52.6	2.79	0.33	0.32	2.8	1.26	3.25	IC50 [14]: 0.201 µM; IC50 [15]: 0.025 µM; IC50 [16]: 0.126 µM; T/C [17]: 62.5%; Activity [18]: Non-toxic; Activity [19]: Non-toxic
O=C(CCCN1C(=O)C2(OCCCO2)c2cc(Br)ccc21)Nc1ccc(C(=O)NO)cc1	0.0194	7.93	126	0.39	0.22	0.58	13.7	22.2	0.34	0.42	6.02	1.1	21.4	
COC(=O)c1ccc(NC(=O)CN2C(=O)C3(OCCCO3)c3cc(Br)ccc32)cc1	> 50													
O=C(CN1C(=O)C2(OCCCO2)c2cc(Br)ccc21)Nc1ccc(C(=O)O)cc1	> 50													
Nc1ccccc1NC(=O)c1ccc(NC(=O)CN2C(=O)C3(OCCCO3)c3cc(Br)ccc32)cc1	0.31	4.43	82.7	0.44	1.08	1.95	5.23	26.6		5.92	6.49	0.64	9.71	
